The values that follow come from the EternaBench riboswitch data.

In general, apparent Kd refers to a dissociation constant that holds for the conditions of the assay.

The test system of this series is MS2 coat protein. Description: apparent Kd, MS2 coat protein; higher = weaker binding; RNA-MaP array; FMN 200 µM where present. Put shortly: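 Designs were transcribed by stalled E. coli RNA polymerase on Illumina sequencing-chip clusters. They were titrated with SNAP-549-labelled MS2 coat protein from 0.7 or 1.5 nM, doubling to 3 µM, in 100 mM Tris-HCl pH 7.5, 80 mM KCl, 4 mM MgCl2, BSA, DTT, yeast tRNA and Tween-20, without and then with constant ligand. The apparent Kd is the median of filtered per-cluster fits after normalisation of green signal to red-channel RNA signal and control-cluster median Fmax.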

[1] abbreviates: designed as: OFF switch for flavin mononucleotide, no ligand.
Setting [2] is: ligand present: flavin mononucleotide, designed as: OFF switch for flavin mononucleotide.
Setting [3] is: designed as: ON switch for flavin mononucleotide, no ligand.
Setting [4] is: ligand present: flavin mononucleotide, designed as: ON switch for flavin mononucleotide.

“CAGUACUGAGGAUAUACAUGAGGAUCACCCAUGUGUCUAAAGUAGGAUACUACUAUUAGUAGAAGGCAGUACUG”: the “apparent Kd” value by setting is: under setting [1], 12.1 nM; under setting [2], 14.9 nM.
For “AGAACGUCAGGAUAUGCAACAACAAGUAAAUAGAGAAGAAGGCAGAAGGGACAUGAGGAUCACCCAUGUAAGAA”, in that order: 36.6 nM and 36.3 nM.
Consider “AACAGCUCGUCAGGAUAUAUAUACUUAUAUUGUAUUUAUGUACAUGAGGAUCACCCAUGUUGUUAGUAGAAGGGACGAGCUGAA”, for which the “apparent Kd” value under setting [1] is 7.61 nM and the “apparent Kd” value under setting [2] came out at 7.16 nM.
Taken in the same sequence, the figures for “CAAAGUUGGUAAGGAUAUCCCACAUUAUUCUGACCCGUGCAAGCUACAUGAGGAUCACCCAUGUGGGAGAAGGUGCGUUAAAGC” were 372 nM and 219 nM.
For “GGUGCGUUUGUGAGGAUAUGCUGGUCCUUGGUUCGGCAGAAGGCACAUGAGGAUCACCCAUGUGGUGUCGUUCC”, the “apparent Kd” value runs as follows: under setting [1], 15 nM; under setting [2], 23.3 nM.
For the sequence “AACAAAGACACAGGAUAUCCACAAAUACAUGAGGAUCACCCAUGUUCGAAAGGAGAAGGGUGGCACCGGUACAAUCUGGUUAUC”, the “apparent Kd” value under setting [3] amounted to 275 nM and the “apparent Kd” value under setting [4] amounted to 89.3 nM.
“UAUUAAUACGAAGGAUAUGGUUACAUGAGGAUCACCCAUGUAUGUAUUUUGAUCUAAUUAUUUAACCAGAAGGUCGAAUAUAAA”: the “apparent Kd” value under setting [1] is 35.5 nM and the “apparent Kd” value under setting [2] worked out at 78.5 nM.
As for “GCAAUAGCAUGAGGAUAUGCUGGAGUUUAGACAGUAGAAGGCAUGUCAUAAGACAUGAGGAUCACCCAUGUAAUUACAAUAGCA”, the “apparent Kd” value runs as follows: under setting [3], 45.9 nM; under setting [4], 22.1 nM.
“CAGUAAUUCGAAGGAUAUGGUUACAUGAGGAUCACCCAUGUAUUUUUUGUGAUCUUAAAAUUGAUCCAGAAGGUCGAAUUACUG”: the “apparent Kd” value reads like this: under setting [1], 177 nM; under setting [2], 373 nM.
For “AGCAUGCUAGGAUAUACGAAACAUUAGGGUUCUUUGUAUGAACAUGAGGAUCACCCAUGUAGAAGGAGCGUGCA”, the “apparent Kd” value is, setting by setting: under setting [1], 109 nM; under setting [2], 170 nM.
Taken in the same sequence, the figures for “GCACUGGAUGUAGGAUAUCAGGACGAUAAGUCCUGAGAAGGACAUGAGGAUCACCCAUGUAACCUCUAACCAGUGCAUAAUAUA” were 12.6 nM and 23.1 nM.
As for “AUAAUUUUAUAUAUCAUUUUAAUCAGAAGGCAUAACAUGAGGAUCACCCAUGUAUAUUAUAGUUAUGAGGAUAUGAUUUGGUUA”, the “apparent Kd” value reads like this: under setting [1], 11.6 nM; under setting [2], 10.9 nM.
Turning to “AGUAAGAUGCAGAAGGUGUUAGCUAGAGCUACGACAUGAGGAUCACCCAUGUACUAGAAAACGUACAAGGAUAUGCAUCUUACA”, the “apparent Kd” value runs as follows: under setting [3], 7.36 nM; under setting [4], 5.98 nM.
For “UUGGACGUCGUAGGAUAUGUAGGAUAUUCCUACAUGAGGAUCACCCAUGUUGACAUGGAAGAAGGACAGAAGGUCGAUGUCCAU”, in that order: 602 nM and 9.86 nM.
With “GACGGGUGGGUAGGAUAUGGCUAUGUCUCAUUGCUAGAAGGACCAGCUGCUACAUGAGGAUCACCCAUGUCGUAGUGCACCCAG”, the “apparent Kd” value by setting is: under setting [3], 189 nM; under setting [4], 13.1 nM.
On to “CCUCAUGGUCGAGGAUAUAUAACGUGGAACGUAAUAGAAGGCGACAUGAGGAUCACCCAUGUAGCGUCCACUGGAGUCGCGCGG”, for which the “apparent Kd” value is, setting by setting: under setting [1], 119 nM; under setting [2], 62.2 nM.
Take “GGGUACAUCGGAGGAUAUCAUGUAAAUACAUGAGGAUCACCCAUGUCGAUGGAGACAUCGGAGACUGAGAAGGCCGAUGUACCG”: the “apparent Kd” value under setting [3] amounted to 41.8 nM and the “apparent Kd” value under setting [4] came to 7.18 nM.
Turning to “AGUAUGAUCCAGAAGGACAUAUGACCAAGACGAAACAUGAGGAUCACCCAUGUAGGAUAUGGAUCAUACAGGAUCGUGAGAUCA”, the “apparent Kd” value under setting [1] was 6.14 nM and the “apparent Kd” value under setting [2] is 12 nM.
Take “AACAAACAUGAGGAUCACCCAUGUCAGGAUAUGCAAACAACAAACAACAAACAACAAAGCAGAAGGGACAACAA”: the “apparent Kd” value is, setting by setting: under setting [1], 23.7 nM; under setting [2], 30.2 nM.
For “AAAAAACAUGAGGAUCACCCAUGUGAGGAUAUCUGAAAAAAAAAAAAAAAAAAGAAAAAGAGAAGGCGCAAAGA”, in that order: 124 nM and 65.2 nM.
Turning to “GACAGGGAUUCAGGAUAUAUUAGCCGAGGCCGAGUAGAAGGGAAAUCCUGACAUGAGGAUCACCCAUGUCGACCCGCCUUCCUU”, the “apparent Kd” value reads like this: under setting [3], 50.7 nM; under setting [4], 51.9 nM.
For “GGGUGACAUGAGGAUCACCCAUGUCAGGAUAUGCUUGAGCUUGAGAAAUCGAGUUCGAGUAGAAGGGACUGCCC”, the “apparent Kd” value runs as follows: under setting [1], 47.3 nM; under setting [2], 72.3 nM.
For the sequence “GGUACUCAAAGAGUACCAAUACGAACAUGAGGAUCACCCAUGUAGGAUAUGCUACUCACAGAGUAGCAGAAGGACAUGUGCCUA”, the “apparent Kd” value reads like this: under setting [1], 20.8 nM; under setting [2], 136 nM.
In the case of “UAUUAUAUAGAGAAGGACAUGAGGAUCACCCAUGUCGCCGGGCCCGGGAAACCGGGCCCGGCCAUGUAGGAUAUCUAUAUGGUA”, the “apparent Kd” value under setting [1] stood at 4.96 nM and the “apparent Kd” value under setting [2] turned out to be 5.86 nM.
Taken in the same sequence, the figures for “UGUCGGAGCAAAGGAUAUUACAUGAGGAUCACCCAUGUAUGAACCAAUAGCUGGAAACAGCAAUGUAAGAAGGCUGCUCCGACA” were 4.79 nM and 5.81 nM.
On to “GUUGUUACUGAGGAUAUUAUUUUAUUCGAUUGAUAAGAAGGCAGUACAUGAGGAUCACCCAUGUGGGUAGUUUG”, for which the “apparent Kd” value worked out at 355 nM under setting [1] and 586 nM under setting [2].
Taken in the same sequence, the figures for “GCGUCAGAAUUAAUUGUGACAGACAGAAGGCAAUAGUAUGUGACCGACAUGAGGAUCACCCAUGUUGAGGAUAUGUAUUGACAC” were 5.68 nM and 7.08 nM.
For “CAGAAGUCAGGAUAUCCAUGGCGGCACUUGCGUGGUGGCGUGGAGAAGGGACAUGAGGAUCACCCAUGUAAAGA”, in that order: 59.1 nM and 48.2 nM.
“GGAUAGGACAGAGGAUAUACGUGCUACAGAUACUAGCAAAAUUUCCUCACAUGAGGAUCACCCAUGUAGAAGGCUGUCCUAUCG”: the “apparent Kd” value worked out at 19.3 nM under setting [1] and 405 nM under setting [2].
Consider “AACUAGCUAGGAUAUACAUGAGGAUCACCCAUGUAAAAAAAAAAAAAAAGAUAUAUAUGUAGAAGGAGCUAGUA”, for which the “apparent Kd” value under setting [1] amounted to 33.7 nM and the “apparent Kd” value under setting [2] came out at 44.9 nM.
For “AAAAGCUCAGGAUAUACGGUCUGUUGUUGAGAAAUAUCGAAACAUGAGGAUCACCCAUGUAGAAGGGAGCGAAA”, in that order: 223 nM and 599 nM.
For “ACAGGUGCAGGAUAUACAAUCGUGCUUCGGCACGUAAGAUCACAUGAGGAUCACCCAUGUAGAAGGGCACCUGU”, the “apparent Kd” value by setting is: under setting [1], 44.9 nM; under setting [2], 447 nM.
Taken in the same sequence, the figures for “GCAUCCAAAGUGAGGAUAUACCUCUGGAUACAGAGGUAGAAGGCACAUGAGGAUCACCCAUGUUCCUAGGAUGC” were 15.3 nM and 74.2 nM.
On to “CUUAUGUGAGGAUAUGGUGUUGGCCACAGGAAAAAGAUUCUCCAGAAGGCACAUGAGGAUCACCCAUGUAGUGA”, for which the “apparent Kd” value stood at 51.3 nM under setting [1] and 120 nM under setting [2].
Taken in the same sequence, the figures for “UAUAUAUAGUAAGGAUAUGUAUUAAAUUUAUAAACAGAAGGUACUGACAUGAGGAUCACCCAUGUUUUAGUGUGGGCAUGUAGA” were 99.6 nM and 148 nM.
For “GUACGUGGACAGAAGGUGACAUGAGGAUCACCCAUGUUAGUUGAGGUACCAGCGAUCCGCGUGAUUGAGGAUAUGUCUGCGGGC”, the “apparent Kd” value under setting [1] came to 16.1 nM and the “apparent Kd” value under setting [2] was determined as 42.4 nM.
On to “UGAGCCUCGUGAGGAUAUACAUGAGGAUCACCCAUGUAAUAAAGUGAACGGAGGAAACUCCGAAUGUAGAAGGCACGAGGCUCA”, for which the “apparent Kd” value is 47.9 nM under setting [1] and 443 nM under setting [2].
For the sequence “GGGUACAUCGGAGGAUAUCAUGUAAAUACAUGAGGAUCACCCAUGUCGAUGGAGACAUCGGAGAUUGAGAAGGCCGAGGUACCG”, the “apparent Kd” value reads like this: under setting [3], 191 nM; under setting [4], 9.91 nM.
For “CUAUUGGUAACAGGAUAUAUGAGUCCUACAUGAGGAUCACCCAUGUAGGUGAUCUAACGAGAUUAGUAGAAGGGUUACCAAUAG”, in that order: 16.9 nM and 8.34 nM.
For “GCCAGUUGAGGAUAUGCAGGUGGGUGCCCUGAUCCUCUGUUACAUGAGGAUCACCCAUGUAGAAGGCAAUGUCA”, the “apparent Kd” value reads like this: under setting [1], 92.4 nM; under setting [2], 123 nM.
As to “ACCUGACAUGAGGAUCACCCAUGUGAGGAUAUGUACAUCAGGAAAAAAAAACUGAUGUACAGAAGGCACUUGGG”, the “apparent Kd” value under setting [1] was found to be 25.4 nM and the “apparent Kd” value under setting [2] turned out to be 37.1 nM.
With “AAAACCUCAUGAGGAUAUCCAACAUGAGGAUCACCCAUGUUAGUCUCAGUACCAGGUACUAGAGAGGAGAAGGCAUGCCAGGGC”, the “apparent Kd” value runs as follows: under setting [3], 78.6 nM; under setting [4], 27.5 nM.
“AGGAGUUUGUAGAAGGACGACUAUUAAGUUUUCGUAGGAUAUACUAUUUACAUGAGGAUCACCCAUGUUUAAAUGGAACAAUGU”: the “apparent Kd” value was determined as 7.85 nM under setting [1] and 9.08 nM under setting [2].
With “CAAUCUGCAGGAUAUACAUGAGGAUCACCCAUGUAAGGACAAUAAAUAAGAAGAAGAAGUAGAAGGGCAGACAA”, the “apparent Kd” value reads like this: under setting [1], 30.1 nM; under setting [2], 31.8 nM.
Regarding “AUACAUGAGGAUCACCCAUGUAAUUAAUUAACUUGUAAGAUCAAGGAUAUCAGCUCGAUUAGAGCUGAGAAGGUGAUCACAUGU”, the “apparent Kd” value reads like this: under setting [3], 260 nM; under setting [4], 253 nM.
Turning to “UGUCGGAGCAGAGGAUAUUACAUGAGGAUCACCCAUGUAAGAACCAAUAGCUGGAAACAGCAAUGUAAGAAGGCUGCUCCGACA”, the “apparent Kd” value by setting is: under setting [1], 5.27 nM; under setting [2], 15.9 nM.
For “GCAAAGCCUGACAUGAGGAUCACCCAUGUUAGAUUGUUAUGUCAGGAUAUUGUCUAGACACUAGACAAGAAGGGAUGCUUUGCA”, the “apparent Kd” value by setting is: under setting [3], 386 nM; under setting [4], 38.4 nM.
Consider “CUAUGGGCAGGAUAUGCAUAUCGGGAGUGGUCGCAAGCGUUACAUGAGGAUCACCCAUGUAGAAGGGCCGCGUC”, for which the “apparent Kd” value is, setting by setting: under setting [1], 18.9 nM; under setting [2], 20.4 nM.
